The source made the active and inactive calls.
Assays:
[1] = target: D(2) dopamine receptor (Rattus norvegicus) (UniProt P61169); experiment: Binding affinity towards dopamine receptor D2 at 1.0 uM concentration
Outline: (§1)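 Rat brain crude synaptic membranes in 20 mM NaHEPES pH 7.5. Ligands: α1 cortex […] 0.4 nM, nonspecific with (-)-NE 100 μM, 30 min at 25 °C. […] D2 striatum [3H]spiperone 0.05 nM with (+)-butaclamol 1 μM, 45 min at 37 °C. S1 cortex [3H]5-HT 1 nM plus glutathione and MgCl2, with 5-HT 10 μM, 20 min at 37 °C. […] Samples filtered on GF/B and counted.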

Mus musculus [2] = species: Mus musculus; experiment: Antagonism of tetrabenazine (TBZ)-induced depression in mice measured for ptosis; type: functional; conditions: Mus musculus; read-out: ED50
Outline: (§2)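 Nonfasted male Swiss Webster mice, 18–24 g, ten per dose level and in saline controls. Test compound given ip 30 min before tetrabenazine 32 mg/kg ip; dose expressed as free base. Motor activity and ptosis scored. Control response ≤90% corrected by Abbott's formula.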

[3] = target: Serotonin 1 (5-HT1) receptor (Rattus norvegicus) (UniProt P28564+P30940+P19327+P28565); experiment: Binding affinity towards serotonin S1 receptor at 1.0 uM; type: protein assay; outline: as §1
[4] = target: T1, Adrenergic receptor alpha-2 (Rattus norvegicus, UniProt P22086+P19328+P22909); experiment: Binding affinity towards alpha-2 adrenergic receptor; type: protein assay
T1 sequence (P22086 whole entry): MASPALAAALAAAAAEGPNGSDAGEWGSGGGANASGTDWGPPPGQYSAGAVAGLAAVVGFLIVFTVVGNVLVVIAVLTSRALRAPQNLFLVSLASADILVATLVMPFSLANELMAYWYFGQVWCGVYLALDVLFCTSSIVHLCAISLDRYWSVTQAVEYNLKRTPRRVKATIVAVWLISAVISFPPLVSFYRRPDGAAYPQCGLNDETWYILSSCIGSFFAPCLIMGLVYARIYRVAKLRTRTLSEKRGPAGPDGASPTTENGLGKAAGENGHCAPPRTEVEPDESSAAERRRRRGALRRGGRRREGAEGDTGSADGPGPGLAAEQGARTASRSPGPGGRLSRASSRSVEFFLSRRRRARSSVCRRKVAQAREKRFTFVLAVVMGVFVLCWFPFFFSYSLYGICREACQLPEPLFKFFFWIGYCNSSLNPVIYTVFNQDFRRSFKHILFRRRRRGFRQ
T1 sequence (P19328 whole entry): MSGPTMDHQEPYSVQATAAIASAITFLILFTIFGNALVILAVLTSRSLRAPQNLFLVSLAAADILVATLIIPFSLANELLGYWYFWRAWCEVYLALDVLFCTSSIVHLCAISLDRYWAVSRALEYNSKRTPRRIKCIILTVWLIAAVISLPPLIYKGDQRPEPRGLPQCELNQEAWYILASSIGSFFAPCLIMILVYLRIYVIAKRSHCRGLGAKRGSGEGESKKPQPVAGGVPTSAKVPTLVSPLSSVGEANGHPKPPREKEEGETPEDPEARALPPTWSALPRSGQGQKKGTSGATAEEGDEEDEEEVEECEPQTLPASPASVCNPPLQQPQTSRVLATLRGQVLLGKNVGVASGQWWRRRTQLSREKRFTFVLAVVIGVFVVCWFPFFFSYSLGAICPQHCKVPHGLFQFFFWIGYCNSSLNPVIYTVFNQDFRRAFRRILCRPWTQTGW
T1 sequence (P22909 whole entry): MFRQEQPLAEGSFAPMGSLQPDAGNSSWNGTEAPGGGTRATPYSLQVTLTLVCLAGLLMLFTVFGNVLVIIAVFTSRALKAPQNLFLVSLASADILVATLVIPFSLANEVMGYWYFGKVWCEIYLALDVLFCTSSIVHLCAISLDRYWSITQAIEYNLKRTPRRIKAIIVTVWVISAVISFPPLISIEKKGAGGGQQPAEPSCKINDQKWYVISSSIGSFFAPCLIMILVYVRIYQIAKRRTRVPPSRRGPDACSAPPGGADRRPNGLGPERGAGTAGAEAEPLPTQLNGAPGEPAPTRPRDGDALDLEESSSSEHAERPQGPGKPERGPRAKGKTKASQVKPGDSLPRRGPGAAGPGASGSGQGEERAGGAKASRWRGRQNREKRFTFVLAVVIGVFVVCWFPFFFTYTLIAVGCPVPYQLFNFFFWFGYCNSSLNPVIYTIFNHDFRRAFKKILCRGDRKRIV

Mus musculus [5] = experiment: (§3) Ability to antagonise intraperitoneal dose; inactive (<10% antagonism) at 30 mgjkg is represented as I-30.; type: functional, organism-based
Outline: (§4)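 Swiss Webster male albino mice, nonfasted, 18–24 g, 10 per dose and in saline control. Compound given ip 30 min before TBZ 32 mg/kg ip. Motor activity and ptosis scored. Response corrected by Abbott's formula when control response was 90% or less. Doses expressed as free base.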

Mus musculus [6] = experiment: as §3; type: functional, organism-based; outline: as §4; remark: listed apart in the source
Mus musculus [7] = species: Mus musculus; experiment: Gross behavioral effects ascertained in mice; W indicates weak stimulant or depressant activity of little significance.; type: functional, organism-based
Outline: (§5)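 Male Swiss Webster mice, 18–24 g, three per dose, given ip doses of 1, 3, 10, 30, 100 and 300 mg/kg. Observed for gross behavior and held for 4 days. Scored as weak (W), stimulant (S), depressant (D) or convulsant (C).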

Rattus norvegicus [8] = species: Rattus norvegicus; experiment: Ability to inhibit the uptake of tritiated dopamine (DA) 1 uM concentration; type: functional
Outline: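 Rat brain synaptosomal [3H]dopamine uptake: striatal P2 fraction, test compound at 1.00 μM. Preincubated at 37 °C, then 50–300 nM [3H]DA for 3 min. Blanks on ice. Filtration and scintillation counting; percent inhibition of control uptake.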

[9] = target: Norepinephrine transporter (Rattus norvegicus) (UniProt Q9WTR4); experiment: Ability to inhibit the uptake of [3H]norepinephrine (NE) 0.1 uM concentration at rat brain synaptosomes; type: functional, subcellular
Outline: (§6)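 Male Wistar rat brain synaptosomes (P2 fraction): hypothalamus for NE, striatum for DA, cerebral cortex for 5-HT. Buffer is Tris- or HEPES-buffered salt medium with glucose, ascorbate and nialamide, pH 7.4 at 37 °C. Preincubated 10 min at 37 °C with compound. Uptake started with [3H]NE 100–300 nM, [3H]DA 50–300 nM or [3H]5-HT 100–200 nM, incubated 3 min (DA) or 6–10 min (NE, 5-HT). Blanks held on ice. Filtered, counted by scintillation.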

[10] = target: Sodium-dependent serotonin transporter (Rattus norvegicus) (UniProt P31652); experiment: Ability to inhibit the uptake of [3H]- serotonin(5-HT) 0.1 uM concentration at rat brain synaptosomes; type: functional, subcellular; outline: as §6
Mus musculus [11] = species: Mus musculus; experiment: Antagonism of tetrabenazine (TBZ)-induced depression measured in mice by motor activity; type: functional; conditions: Mus musculus; read-out: ED50; outline: as §2
Rattus norvegicus [12] = experiment: Ability to inhibit the uptake of tritiated norepinephrine (NE) 0.1 mg/kg concentration; type: functional
Rattus norvegicus [13] = experiment: Ability to inhibit the uptake of tritiated serotonin(5-HT) 0.1 mg/kg concentration; type: functional
Rattus norvegicus [14] = species: Rattus norvegicus; experiment: Inhibition of GABA uptake at 1 uM concentration.; type: functional
[15] = target: Muscarinic acetylcholine receptor (Rattus norvegicus) (UniProt P08482+P08483+P08485+P08911+P10980); experiment: Binding affinity towards Muscarinic acetylcholine receptor at 1.0 uM concentration; type: protein assay
[16] = target: Adrenergic receptor alpha-2 (Rattus norvegicus) (UniProt P22086+P19328+P22909); experiment: Binding affinity towards alpha-2 adrenergic receptor at 1.0 uM concentration; type: protein assay
[17] = target: D(1A) dopamine receptor (Rattus norvegicus) (UniProt P18901); experiment: Binding affinity towards Dopamine receptor D1 at 1.0 uM concentration; outline: as §1
[18] = target: Serotonin 2 (5-HT2) receptor (Rattus norvegicus) (UniProt P30994+P08909+P14842); experiment: Binding affinity towards 5-hydroxytryptamine 2 receptor at 1.0 uM concentration; type: protein assay; outline: as §1
Mus musculus [19] = species: Mus musculus; experiment: Gross behavioral effects ascertained in mice; S indicates significant stimulant properties.; type: functional, organism-based; outline: as §5
[20] = target: Serotonin 1 (5-HT1) receptor (Rattus norvegicus, UniProt P28564+P30940+P19327+P28565); experiment: Binding affinity towards serotonin S1 receptor; type: protein assay; outline: as §1
[21] = target: Sodium-dependent dopamine transporter (Rattus norvegicus, UniProt P23977); experiment: Inhibition of the uptake of tritiated dopamine (DA) in rat synaptosomes; type: subcellular, Brain
[22] = target: Norepinephrine transporter (Rattus norvegicus, UniProt Q9WTR4); experiment: Inhibition of uptake of tritiated norepinephrine (NE) in rat synaptosomes; type: subcellular, Brain
[23] = target: Adrenergic receptor alpha-1 (Rattus norvegicus) (UniProt P15823+P23944+P43140); experiment: Binding affinity towards alpha-1 adrenergic receptor at 1.0 uM concentration; type: protein assay; outline: as §1

Chain of D(2) dopamine receptor (Rattus norvegicus) (P61169 whole entry): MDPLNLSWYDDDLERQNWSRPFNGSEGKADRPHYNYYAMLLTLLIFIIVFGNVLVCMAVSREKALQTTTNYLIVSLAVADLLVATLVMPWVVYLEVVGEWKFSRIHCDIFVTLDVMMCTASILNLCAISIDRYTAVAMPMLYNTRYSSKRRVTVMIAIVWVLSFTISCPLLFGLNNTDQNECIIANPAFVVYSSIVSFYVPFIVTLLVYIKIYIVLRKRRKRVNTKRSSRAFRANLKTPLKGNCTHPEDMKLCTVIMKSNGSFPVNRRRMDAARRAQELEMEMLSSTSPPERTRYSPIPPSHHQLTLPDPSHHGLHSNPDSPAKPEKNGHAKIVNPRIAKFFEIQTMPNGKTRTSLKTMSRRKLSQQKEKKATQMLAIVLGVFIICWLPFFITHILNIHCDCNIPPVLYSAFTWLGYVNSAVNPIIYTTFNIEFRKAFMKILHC
Chain of Sodium-dependent serotonin transporter (Rattus norvegicus) (P31652 whole entry): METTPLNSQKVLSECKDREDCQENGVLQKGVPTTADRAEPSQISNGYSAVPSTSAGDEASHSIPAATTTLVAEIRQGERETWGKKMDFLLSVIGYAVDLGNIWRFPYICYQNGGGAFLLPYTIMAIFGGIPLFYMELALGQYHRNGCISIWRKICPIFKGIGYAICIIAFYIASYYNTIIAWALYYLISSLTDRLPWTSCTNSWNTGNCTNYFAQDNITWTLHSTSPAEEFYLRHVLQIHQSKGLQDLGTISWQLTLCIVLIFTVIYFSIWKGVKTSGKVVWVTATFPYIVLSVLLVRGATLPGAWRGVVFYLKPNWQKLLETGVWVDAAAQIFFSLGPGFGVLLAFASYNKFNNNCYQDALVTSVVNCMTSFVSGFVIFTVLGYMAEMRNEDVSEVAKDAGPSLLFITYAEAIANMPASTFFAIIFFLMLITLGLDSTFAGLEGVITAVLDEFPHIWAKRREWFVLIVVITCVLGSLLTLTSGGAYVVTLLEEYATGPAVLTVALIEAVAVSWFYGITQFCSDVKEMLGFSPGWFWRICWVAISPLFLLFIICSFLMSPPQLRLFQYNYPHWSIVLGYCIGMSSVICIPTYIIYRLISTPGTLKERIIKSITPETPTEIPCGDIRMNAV
Chain of D(1A) dopamine receptor (Rattus norvegicus) (P18901 whole entry): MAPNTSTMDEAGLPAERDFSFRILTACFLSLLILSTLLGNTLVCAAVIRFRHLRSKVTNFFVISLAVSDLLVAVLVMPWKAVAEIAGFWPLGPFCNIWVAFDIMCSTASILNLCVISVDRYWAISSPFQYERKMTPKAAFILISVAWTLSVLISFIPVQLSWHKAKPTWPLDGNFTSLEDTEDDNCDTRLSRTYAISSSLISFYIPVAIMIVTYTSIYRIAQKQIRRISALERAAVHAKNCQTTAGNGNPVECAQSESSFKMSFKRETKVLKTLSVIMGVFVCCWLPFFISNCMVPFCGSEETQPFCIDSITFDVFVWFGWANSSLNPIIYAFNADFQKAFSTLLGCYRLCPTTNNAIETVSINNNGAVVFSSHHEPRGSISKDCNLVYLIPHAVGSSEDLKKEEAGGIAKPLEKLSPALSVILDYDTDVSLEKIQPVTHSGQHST
Chain of Norepinephrine transporter (Rattus norvegicus) (Q9WTR4 as listed by the source): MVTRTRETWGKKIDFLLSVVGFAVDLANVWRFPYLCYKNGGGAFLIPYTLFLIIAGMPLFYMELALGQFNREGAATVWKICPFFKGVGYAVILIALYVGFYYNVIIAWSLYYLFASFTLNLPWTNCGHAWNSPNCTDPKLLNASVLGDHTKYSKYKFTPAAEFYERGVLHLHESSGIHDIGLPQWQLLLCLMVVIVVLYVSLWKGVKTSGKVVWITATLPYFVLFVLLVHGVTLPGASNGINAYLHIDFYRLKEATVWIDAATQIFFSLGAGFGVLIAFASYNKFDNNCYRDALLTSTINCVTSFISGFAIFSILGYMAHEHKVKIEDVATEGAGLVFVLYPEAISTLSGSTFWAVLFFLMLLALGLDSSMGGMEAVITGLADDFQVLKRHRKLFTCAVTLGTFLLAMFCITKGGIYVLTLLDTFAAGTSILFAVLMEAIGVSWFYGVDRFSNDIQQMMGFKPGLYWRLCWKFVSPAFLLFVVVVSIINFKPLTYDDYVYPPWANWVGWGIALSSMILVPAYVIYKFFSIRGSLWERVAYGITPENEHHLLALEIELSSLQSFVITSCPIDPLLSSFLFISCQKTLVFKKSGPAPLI
Chain of Norepinephrine transporter (Q9WTR4 whole entry): as the sequence (Q9WTR4 as listed by the source) above
Chain of Sodium-dependent dopamine transporter (P23977 whole entry): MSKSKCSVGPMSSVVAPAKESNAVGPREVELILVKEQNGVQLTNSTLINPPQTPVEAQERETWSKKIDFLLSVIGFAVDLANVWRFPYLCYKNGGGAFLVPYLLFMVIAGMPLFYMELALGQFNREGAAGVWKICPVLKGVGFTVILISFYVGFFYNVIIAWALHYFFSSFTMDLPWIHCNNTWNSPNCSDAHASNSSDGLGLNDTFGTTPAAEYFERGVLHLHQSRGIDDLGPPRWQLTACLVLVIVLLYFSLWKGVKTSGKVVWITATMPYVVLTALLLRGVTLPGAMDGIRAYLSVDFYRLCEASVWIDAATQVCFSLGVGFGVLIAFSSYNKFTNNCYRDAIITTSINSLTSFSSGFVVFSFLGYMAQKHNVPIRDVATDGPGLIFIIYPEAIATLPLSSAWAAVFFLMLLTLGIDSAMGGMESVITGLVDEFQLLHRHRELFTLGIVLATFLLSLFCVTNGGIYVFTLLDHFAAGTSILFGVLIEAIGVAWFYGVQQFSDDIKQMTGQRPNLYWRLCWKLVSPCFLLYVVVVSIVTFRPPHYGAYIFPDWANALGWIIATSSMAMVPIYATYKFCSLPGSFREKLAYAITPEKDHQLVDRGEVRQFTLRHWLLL
Chain of Serotonin 2 (5-HT2) receptor (Rattus norvegicus) (P08909 whole entry, looked up): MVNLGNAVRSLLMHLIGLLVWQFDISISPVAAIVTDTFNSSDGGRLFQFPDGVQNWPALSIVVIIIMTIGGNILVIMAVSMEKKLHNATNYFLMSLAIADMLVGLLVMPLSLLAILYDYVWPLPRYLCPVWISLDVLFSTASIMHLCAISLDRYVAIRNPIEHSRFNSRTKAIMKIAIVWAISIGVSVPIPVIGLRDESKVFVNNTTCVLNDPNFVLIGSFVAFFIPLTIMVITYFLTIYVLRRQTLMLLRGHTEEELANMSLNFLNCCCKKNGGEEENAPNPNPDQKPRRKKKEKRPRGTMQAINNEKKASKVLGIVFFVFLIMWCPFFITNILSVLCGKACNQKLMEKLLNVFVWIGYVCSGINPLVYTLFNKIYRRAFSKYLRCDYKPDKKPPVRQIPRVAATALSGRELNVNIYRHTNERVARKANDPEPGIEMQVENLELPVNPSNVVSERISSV
Chain of Serotonin 2 (5-HT2) receptor (Rattus norvegicus) (P14842 whole entry, looked up): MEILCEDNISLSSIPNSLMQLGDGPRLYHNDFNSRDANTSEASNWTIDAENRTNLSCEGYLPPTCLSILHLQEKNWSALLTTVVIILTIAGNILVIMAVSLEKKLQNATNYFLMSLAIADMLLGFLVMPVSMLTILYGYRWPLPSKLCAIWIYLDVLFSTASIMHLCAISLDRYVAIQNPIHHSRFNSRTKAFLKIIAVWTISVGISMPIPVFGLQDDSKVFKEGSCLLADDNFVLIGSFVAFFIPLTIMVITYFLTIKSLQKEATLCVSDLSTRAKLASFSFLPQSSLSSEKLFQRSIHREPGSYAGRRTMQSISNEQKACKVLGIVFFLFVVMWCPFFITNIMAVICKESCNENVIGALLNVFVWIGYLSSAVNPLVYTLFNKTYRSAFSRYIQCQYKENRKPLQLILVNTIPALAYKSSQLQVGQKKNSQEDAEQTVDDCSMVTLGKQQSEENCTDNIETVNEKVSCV
Chain of Serotonin 2 (5-HT2) receptor (Rattus norvegicus) (P30994 whole entry, looked up): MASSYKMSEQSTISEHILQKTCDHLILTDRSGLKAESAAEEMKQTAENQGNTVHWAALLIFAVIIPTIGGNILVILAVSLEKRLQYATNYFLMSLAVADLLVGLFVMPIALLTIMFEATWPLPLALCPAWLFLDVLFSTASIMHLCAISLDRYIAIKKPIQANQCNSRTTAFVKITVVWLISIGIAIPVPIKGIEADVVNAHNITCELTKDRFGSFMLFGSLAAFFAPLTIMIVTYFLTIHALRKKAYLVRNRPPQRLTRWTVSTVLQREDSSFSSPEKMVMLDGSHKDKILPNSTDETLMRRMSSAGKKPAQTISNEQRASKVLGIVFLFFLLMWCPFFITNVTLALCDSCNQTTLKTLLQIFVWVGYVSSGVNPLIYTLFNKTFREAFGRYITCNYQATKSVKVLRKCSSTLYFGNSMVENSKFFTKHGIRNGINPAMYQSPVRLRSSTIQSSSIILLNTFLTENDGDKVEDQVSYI

inhibition [15] [%]	inhibition [16] [%]	SMILES	inhibition [1] [%]	ED50 (Mus musculus [2]) [mg/kg]	Ki [4] [nM]	behavior (Mus musculus [7])	ED50 (Mus musculus [11]) [mg/kg]	inhibition (Rattus norvegicus [14]) [%]	other results
		CN(C)CCCN1c2ccccc2CCc2ccccc21 [IMIPRAMINE]	63	0.78	4900				inhibition [3]: 15%
		C[C@@]12CCCN1CCc1ccccc12				Weak			ED50 (Mus musculus [5]): inactive; ED50 (Mus musculus [6]): inactive; Inhibition (Rattus norvegicus [8]): 15%; inhibition [9]: 6%; inhibition [10]: 2%
		c1ccc(CCN2CCCC2c2ccccc2)cc1 (stereo not given)		~10		Weak	~10		inhibition in vivo at 0.1 mg/kg (Rattus norvegicus [12]): 38%; inhibition in vivo at 0.1 mg/kg (Rattus norvegicus [13]): 4%
6	12	Clc1ccccc1[C@@H]1CN2CCC[C@@H]2c2ccccc21 (stereo in doubt; 24b)				Partial stimulant		16	
1	7	FC(F)(F)c1cccc([C@@H]2CN3CCC[C@@H]3c3ccccc32)c1 (stereo in doubt; 37b)				Partial stimulant		16	inhibition [17]: 17%

SMILES	inhibition [15] [%]	inhibition [16] [%]	inhibition [1] [%]	ED50 (Mus musculus [2]) [mg/kg]	Ki [4] [nM]	behavior (Mus musculus [7])	ED50 (Mus musculus [11]) [mg/kg]	inhibition (Rattus norvegicus [14]) [%]	other results
Clc1ccc([C@@H]2CN3CCC[C@@H]3c3ccccc32)cc1Cl	9		37	0.14	990		0.39		inhibition [18]: 24%; behavior (Mus musculus [19]): Stimulant; Ki [20]: 465 nM; Ki [21]: 0.99 nM; Ki [22]: 0.68 nM; inhibition [23]: 33%

Source: ChEMBL document CHEMBL1123812, “Pyrroloisoquinoline antidepressants. 2. In-depth exploration of structure-activity relationships” (J Med Chem, 1987)
